Measurements pooled from the literature.
Target: Alpha-2A adrenergic receptor (ADRA2A, Homo sapiens, UniProt P08913)
One construct used (P08913 1-465): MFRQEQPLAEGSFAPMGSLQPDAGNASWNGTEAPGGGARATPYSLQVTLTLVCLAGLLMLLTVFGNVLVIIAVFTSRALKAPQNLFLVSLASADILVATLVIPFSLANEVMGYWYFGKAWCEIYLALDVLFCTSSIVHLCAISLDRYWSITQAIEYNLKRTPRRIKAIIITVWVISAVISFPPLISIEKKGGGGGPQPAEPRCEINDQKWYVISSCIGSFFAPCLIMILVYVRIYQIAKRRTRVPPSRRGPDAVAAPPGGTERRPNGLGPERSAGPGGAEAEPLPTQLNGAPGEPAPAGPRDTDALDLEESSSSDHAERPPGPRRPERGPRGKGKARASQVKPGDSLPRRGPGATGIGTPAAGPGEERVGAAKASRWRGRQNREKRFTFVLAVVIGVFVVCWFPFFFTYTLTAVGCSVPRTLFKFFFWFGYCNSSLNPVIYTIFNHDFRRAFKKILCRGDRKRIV

Clc1ccc2c(C3CCN(CCc4c[nH]c5ccccc45)CC3)c[nH]c2c1 — inhibition (ligand displacement, radioligand; 10 µM): 82%
CC(C)N1CCC[C@H]1CNC(=O)c1cn(C2CCCC2)c(=O)c2c1c1ccccc1n2C — inhibition (ligand displacement, radioligand; 10 µM): 37%
N#CC1(c2ccccn2)CCN(Cc2cc(C(=O)O)c(=O)n3ccccc23)CC1 — inhibition (cell-free assay; 10 µM): -25.7%
Nc1ncc(-c2nc(N3CCOCC3)nc(N3CCOCC3)n2)c(C(F)F)n1 — remaining signal (cell-free assay, radioligand; 10 µM): 114%
Cc1c(N2CCNCC2)nc2ccc(Br)cc2c1C(=O)NC[C@H](CCC(=O)O)c1ccccc1Cl — inhibition (ligand displacement; 10 µM): 65%
CC(C)Cn1cnc2c(N)nc3ccccc3c21 — inhibition (ligand displacement, radioligand; 10 µM): 58%
COCc1c(-c2cc3cc(C)cc(OC)c3s2)c2c(N)ncnn2c1CN1CCNC(=O)C1 — inhibition (ligand displacement, radioligand; 10 µM): 26%
COc1ccc(S(=O)(=O)N2CCCCC2)cc1C — inhibition (ligand displacement, radioligand; 10 µM): < 30%
O=C(Nc1cccnn1)N1CCN([C@@H]2CCOc3cc(C(F)(F)F)ccc32)CC1 — inhibition (ligand displacement; 20 µM): 7%
